Measured values reported in ChEMBL document CHEMBL4732241, “Synthesis of artemisinin-piperazine-furan ether hybrids and evaluation of in vitro cytotoxic activity” (Eur J Med Chem, 2021).

Columns and labels:
L02 = assay: Cytotoxicity against human L02 cells assessed as cell viability after 24 hrs by MTT assay; format: functional, cell-based; details: L02, 24 h
Outline: (§1)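 Cells pre-cultured 24 h at 37 C, then exposed for 24 h to compounds at […], with drug-free and DMSO solvent controls. MTT read-out: formazan dissolved in DMSO, absorbance at 568 nm. Inhibition rate taken relative to the negative control. IC50 from triplicate measurements.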

SMMC-7721 [1] = assay: Cytotoxicity against human SMMC-7721 cells assessed as cell viability after 24 hrs by MTT assay; format: functional, cell-based; details: SMMC-7721, 24 h; outline: as §1
SMMC-7721 [2] = assay: Induction of apoptosis in human SMMC-7721 cells assessed as viable cells at 0.1 ug/ml after 48 hrs annexin V-[…]/PI by flow cytometry (reference value: 93.54 to 94.31%); format: functional; details: read-out: Activity
SMMC-7721 [3] = assay: Cytotoxicity against human SMMC-7721 cells assessed as cell viability after 48 hrs by MTT assay; format: functional, cell-based; details: SMMC-7721, 48 h
Outline: (§2)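 Cells pre-cultured 24 h at 37 C, then given fresh medium with compound at […] alongside drug-free and DMSO solvent controls. Incubated 48 h at 37 C, then MTT (2 mg/mL in PBS) added for 4 h. Formazan dissolved in DMSO and A568 read. Inhibition rate taken relative to the negative control. IC50 from triplicate measurements.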

SMMC-7721 [4] = assay: Induction of apoptosis in human SMMC-7721 cells assessed as viable cells at 10 ug/ml after 48 hrs annexin V-[…]/PI by flow cytometry (reference value: 93.54 to 94.31%); format: functional; details: read-out: Activity
MCF-10A = assay: Cytotoxicity against human MCF-10A cells assessed as cell viability after 48 hrs by MTT assay; format: cell-based; outline: as §2
SMMC-7721 [5] = assay: Induction of apoptosis in human SMMC-7721 cells assessed as early apoptotic cells at 10 ug/ml after 48 hrs annexin V-[…]/PI by flow cytometry (reference value: 3.3 to 3.16%); format: functional; details: dose 10 µg/ml
SMMC-7721 [6] = assay: Induction of apoptosis in human SMMC-7721 cells assessed as necrotic cells at 0.1 ug/ml after 48 hrs annexin V-[…]/PI by flow cytometry (reference value: 0.15 to 0.29%); format: functional; details: dose 0.1 µg/ml
SMMC-7721 [7] = assay: Induction of apoptosis in human SMMC-7721 cells assessed as viable cells at 100 ug/ml after 48 hrs annexin V-[…]/PI by flow cytometry (reference value: 93.54 to 94.31%); format: functional; details: read-out: Activity
SMMC-7721 [8] = assay: Induction of apoptosis in human SMMC-7721 cells assessed as late apoptotic cells at 10 ug/ml after 48 hrs annexin V-[…]/PI by flow cytometry (reference value: 2.42 to 3%); format: functional; details: dose 10 µg/ml
MCF7 = assay: Cytotoxicity against human MCF7 cells assessed as cell viability after 48 hrs by MTT assay; format: functional, cell-based; details: MCF7, 48 h; outline: as §2
SMMC-7721 [9] = assay: Induction of apoptosis in human SMMC-7721 cells assessed as late apoptotic cells at 0.1 ug/ml after 48 hrs annexin V-[…]/PI by flow cytometry (reference value: 2.42 to 3%); format: functional; details: dose 0.1 µg/ml
CCD-18Co = assay: Cytotoxicity against human CCD-18C0 cells assessed as cell viability after 48 hrs by MTT assay; format: functional, cell-based; outline: as §2
[10] = Cytotoxicity against human HCCLM3 cells assessed as cell viability after 48 hrs by MTT assay; format: functional, cell-based; details: HCCLM3, 48 h; outline: as §2
MHCC97H = assay: Cytotoxicity against human MHCC97H cells assessed as cell viability after 48 hrs by MTT assay; format: functional, cell-based; outline: as §2
SMMC-7721 [11] = assay: Induction of apoptosis in human SMMC-7721 cells assessed as necrotic cells at 10 ug/ml after 48 hrs annexin V-[…]/PI by flow cytometry (reference value: 0.15 to 0.29%); format: functional; details: dose 10 µg/ml
SMMC-7721 [12] = assay: Induction of apoptosis in human SMMC-7721 cells assessed as early apoptotic cells at 0.1 ug/ml after 48 hrs annexin V-[…]/PI by flow cytometry (reference value: 3.3 to 3.16%); format: functional; details: dose 0.1 µg/ml
SMMC-7721 [13] = assay: Cytotoxicity against human SMMC-7721 cells assessed as cell viability after 48 hrs in presence of 100 umol/L FeSO4 by MTT assay; format: functional, cell-based; details: SMMC-7721, 48 h
SMMC-7721 [14] = assay: Induction of apoptosis in human SMMC-7721 cells assessed as early apoptotic cells at 100 ug/ml after 48 hrs annexin V-[…]/PI by flow cytometry (reference value: 3.3 to 3.16%); format: functional; details: dose 100 µg/ml
Huh-7 = assay: Cytotoxicity against human HUH-7 cells assessed as cell viability after 48 hrs by MTT assay; format: functional, cell-based; details: Huh-7, 48 h; outline: as §2
SMMC-7721 [15] = assay: Induction of apoptosis in human SMMC-7721 cells assessed as late apoptotic cells at 100 ug/ml after 48 hrs annexin V-[…]/PI by flow cytometry (reference value: 2.42 to 3%); format: functional; details: dose 100 µg/ml
SMMC-7721 [16] = assay: Induction of apoptosis in human SMMC-7721 cells assessed as necrotic cells at 100 ug/ml after 48 hrs annexin V-[…]/PI by flow cytometry (reference value: 0.15 to 0.29%); format: functional; details: dose 100 µg/ml
HCT-116 = assay: Cytotoxicity against human HCT-116 cells assessed as cell viability after 48 hrs by MTT assay; format: functional, cell-based; details: HCT-116, 48 h; outline: as §2

For `CC(C)[C@H]1CC[C@H](C)C[C@@H]1O[C@H]1OC(=O)C(Br)=C1N1CCN([C@@H]2O[C@@H]3O[C@@]4(C)CC[C@H]5[C@H](C)CC[C@@H]([C@H]2C)[C@@]35OO4)CC1`, which IC50 (L02) is on record?
The IC50 was 360 nM.

What about the IC50 (SMMC-7721 [1]) of the same compound?
The IC50 was 390 nM.

Which IC50 (L02) does the source give for `CCOC1OC(=O)C(Cl)=C1N1CCN([C@@H]2O[C@@H]3O[C@@]4(C)CC[C@H]5[C@H](C)CC[C@@H]([C@H]2C)[C@@]35OO4)CC1` (stereo partly drawn) here?
The IC50 was over 700 nM.

What about the IC50 (SMMC-7721 [1]) of the same compound?
The IC50 was 560 nM.

With `C[C@@H]1CC[C@H]2[C@@H](C)C(=O)O[C@@H]3O[C@@]4(C)CC[C@@H]1[C@]32OO4` [ARTEMISININ] as the compound, how does the IC50 (L02) read?
The IC50 was 430 nM.

What about the IC50 (SMMC-7721 [1]) of the same compound?
The IC50 was 630 nM.

Which results are given for `COC1OC(=O)C(Br)=C1N1CCN([C@@H]2O[C@@H]3O[C@@]4(C)CC[C@H]5[C@H](C)CC[C@@H]([C@H]2C)[C@@]35OO4)CC1` (stereo partly drawn)?
IC50 (L02): 260 nM; IC50 (SMMC-7721 [1]): 290 nM

Which IC50 (L02) does the source give for `CCOC1OC(=O)C(Br)=C1N1CCN([C@@H]2O[C@@H]3O[C@@]4(C)CC[C@H]5[C@H](C)CC[C@@H]([C@H]2C)[C@@]35OO4)CC1` (stereo partly drawn) here?
Its IC50 is 500 nM.

What about the IC50 (SMMC-7721 [1]) of the same compound?
Its IC50 is 430 nM.

With `COC1OC(=O)C(Cl)=C1N1CCN([C@@H]2O[C@@H]3O[C@@]4(C)CC[C@H]5[C@H](C)CC[C@@H]([C@H]2C)[C@@]35OO4)CC1` (stereo partly drawn) as the compound, how does the viability at 0.1 µg/mL (SMMC-7721 [2]) read?
Its viability at 0.1 µg/mL is 88.6%.

And the IC50 (SMMC-7721 [3])?
Its IC50 is 110 nM.

What about the viability at 10 µg/mL (SMMC-7721 [4]) of the same compound?
Its viability at 10 µg/mL is 82.1%.

What about the IC50 (MCF-10A) of the same compound?
Its IC50 is 220 nM.

And the Activity (SMMC-7721 [5])?
The Activity was 8.77%.

What about the IC50 (L02) of the same compound?
The IC50 was 320 nM.

And the Activity (SMMC-7721 [6])?
Its Activity is 0.14%.

And the viability at 100 µg/mL (SMMC-7721 [7])?
The viability at 100 µg/mL was 60.3%.

What about the Activity (SMMC-7721 [8]) of the same compound?
The Activity was 6.06%.

And the IC50 (MCF7)?
The IC50 was 80 nM.

And the Activity (SMMC-7721 [9])?
The Activity was 3.21%.

What about the IC50 (CCD-18Co) of the same compound?
Its IC50 is 100 nM.

And the IC50 [10]?
The IC50 was 100 nM.

What about the IC50 (MHCC97H) of the same compound?
Its IC50 is 100 nM.

What about the Activity (SMMC-7721 [11]) of the same compound?
The Activity was 0.49%.

And the Activity (SMMC-7721 [12])?
Its Activity is 4.26%.

And the IC50 (SMMC-7721 [13])?
The IC50 was 100 nM.

What about the Activity (SMMC-7721 [14]) of the same compound?
The Activity was 20.35%.

What about the IC50 (Huh-7) of the same compound?
Its IC50 is 160 nM.

And the Activity (SMMC-7721 [15])?
The Activity was 14.42%.

What about the IC50 (SMMC-7721 [1]) of the same compound?
Its IC50 is 260 nM.

What about the Activity (SMMC-7721 [16]) of the same compound?
Its Activity is 0.73%.

What about the IC50 (HCT-116) of the same compound?
Its IC50 is 100 nM.

Which IC50 (L02) does the source give for `CC(C)[C@H]1CC[C@H](C)C[C@@H]1O[C@H]1OC(=O)C(Cl)=C1N1CCN([C@@H]2O[C@@H]3O[C@@]4(C)CC[C@H]5[C@H](C)CC[C@@H]([C@H]2C)[C@@]35OO4)CC1` here?
Its IC50 is 640 nM.

And the IC50 (SMMC-7721 [1])?
The IC50 was 520 nM.

Which results are given for `CC[C@]1(O)C[C@H]2CN(CCc3c([nH]c4ccccc34)[C@@](C(=O)OC)(c3cc4c(cc3OC)N(C=O)[C@H]3[C@@](O)(C(=O)OC)[C@H](OC(C)=O)[C@]5(CC)C=CCN6CC[C@]43[C@@H]65)C2)C1` [VINCRISTINE]?
IC50 (L02): 300 nM; IC50 (SMMC-7721 [1]): 270 nM

Which IC50 (L02) does the source give for `C[C@H]1[C@H](N2CCN(C3=C(Br)C(=O)O[C@@H]3O[C@H]3CC4CCC3(C)C4(C)C)CC2)O[C@@H]2O[C@@]3(C)CC[C@H]4[C@H](C)CC[C@@H]1[C@@]24OO3` here?
Its IC50 is 480 nM.

What about the IC50 (SMMC-7721 [1]) of the same compound?
Its IC50 is 480 nM.

Which results are given for `C[C@H]1[C@H](N2CCN(C3=C(Cl)C(=O)OC3O[C@H]3CC4CCC3(C)C4(C)C)CC2)O[C@@H]2O[C@@]3(C)CC[C@H]4[C@H](C)CC[C@@H]1[C@@]24OO3` (stereo partly drawn)?
IC50 (L02): 460 nM; IC50 (SMMC-7721 [1]): 570 nM

With `C[C@H]1[C@H](O)O[C@@H]2O[C@@]3(C)CC[C@H]4[C@H](C)CC[C@@H]1[C@@]24OO3` as the compound, how does the IC50 (L02) read?
The IC50 was 220 nM.

What about the IC50 (SMMC-7721 [1]) of the same compound?
Its IC50 is over 700 nM.
